The values below come from ChEMBL document CHEMBL5532760, “Synergy between the clavanins as a weapon against multidrug-resistant Enterobacter cloacae” (2024).

The test system of test [1] is Enterobacter cloacae. The experiment in a line: Antibacterial activity against Enterobacter cloacae 0136 at pH 7.4 incubated for 18 to 20 hrs by broth microdilution method. The format is functional. The conditions noted are these: time 18-20 hrs. In short, it runs like this:
(§1)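 E. cloacae AR#0136 grown at 37 °C with shaking at 234 rpm to mid-log (OD600 0.4–0.6) in MHB. For pH 5.5 the medium was adjusted with 0.1 M HCl before autoclaving; the pH 7.4 medium was not adjusted. Peptides were twofold serially diluted; final inoculum 5×10^5 CFU/mL; 37 °C for 18–20 h. MIC taken as the lowest concentration with no visible growth.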
On the technique in general: Broth dilution looks for growth in wells or tubes with falling amounts of substance.

For test [2], the system named is Enterobacter cloacae. Kind of test: Antibacterial activity against Enterobacter cloacae 0136 at pH 5.5 incubated for 18 to 20 hrs by broth microdilution method. The format is functional. The conditions noted are these: time 18-20 hrs. In short, it runs like this:
as §1

≈ marks a conversion by molar mass, not a printed value. Where “and” joins values, the source holds several entries; their conditions need not be identical. Equal values may be shown once. Where a SMILES comes first, the peptide text is derived from it. [ ]: non-standard residue; d: D form. Dopa = N[C@@H](Cc1ccc(O)c(O)c1)C(=O)O

In the case of `CC[C@H](C)[C@H](NC(=O)[C@H](CCCNC(=N)N)NC(=O)CNC(=O)[C@H](CC(C)C)NC(=O)[C@H](CC(C)C)NC(=O)[C@H](CCCCN)NC(=O)[C@H](Cc1ccccc1)NC(=O)[C@H](C)N)C(=O)N[C@H](C(=O)N[C@@H](Cc1cnc[nH]1)C(=O)N[C@@H](Cc1cnc[nH]1)C(=O)N[C@H](C(=O)NCC(=O)N[C@@H](CC(N)=O)C(=O)N[C@@H](Cc1ccccc1)C(=O)N[C@H](C(=O)N[C@@H](Cc1ccc(O)c(O)c1)C(=O)NCC(=O)N[C@@H](Cc1ccccc1)C(=O)N[C@@H](CO)C(=O)N[C@@H](Cc1cnc[nH]1)C(=O)N[C@H](C(=O)N[C@@H](Cc1ccccc1)C(=O)O)C(C)C)C(C)C)C(C)C)[C@@H](C)CC` (H-AFKLLGRIIHHVGNFV[Dopa]GFSHVF-OH), the MIC against Enterobacter cloacae [1] was > 128 µM and 371 µg/mL; in the test on Enterobacter cloacae [2], 8 µM and 23 µg/mL.

With H-FLRFIGSVIHGIGHLVHHIGVAL-NH2, the MIC against Enterobacter cloacae [1] stood at 348 µg/mL; against Enterobacter cloacae [2], 11 µg/mL.

Regarding H-VFQFLGKIIHHVGNFVHGFSHVF-NH2, the minimum inhibitory concentration (MIC) against Enterobacter cloacae [1] is > 128 µM and 341 µg/mL; against Enterobacter cloacae [2] it was > 128 µM and 341 µg/mL.

As to `CC[C@H](C)[C@H](NC(=O)[C@H](CCCCN)NC(=O)CNC(=O)[C@H](CC(C)C)NC(=O)[C@H](CC(C)C)NC(=O)[C@H](Cc1cnc[nH]1)NC(=O)[C@H](Cc1ccccc1)NC(=O)[C@@H](N)C(C)C)C(=O)N[C@H](C(=O)N[C@@H](Cc1cnc[nH]1)C(=O)N[C@@H](Cc1cnc[nH]1)C(=O)N[C@H](C(=O)NCC(=O)N[C@@H](CC(N)=O)C(=O)N[C@@H](Cc1ccccc1)C(=O)N[C@H](C(=O)N[C@@H](Cc1ccc(O)c(O)c1)C(=O)NCC(=O)N[C@@H](Cc1ccccc1)C(=O)N[C@@H](CO)C(=O)N[C@@H](Cc1cnc[nH]1)C(=O)N[C@H](C(=O)N[C@@H](Cc1ccccc1)C(=O)O)C(C)C)C(C)C)C(C)C)[C@@H](C)CC`, the MIC in the test on Enterobacter cloacae [1] is > 128 µM and 372 µg/mL; against Enterobacter cloacae [2], 46 µg/mL (≈ 17.1 µM).

Consider H-GIGKFLHSAKKFGKAFVGEIMNS-NH2, for which the MIC in the test with Enterobacter cloacae [1] is 4 µM and 4.9 µg/mL; against Enterobacter cloacae [2], 4 µM and 4.9 µg/mL.

For H-VFQFLGRIIHHVGNFVHGFSHVF-NH2, the MIC against Enterobacter cloacae [1] was > 128 µM and 344 µg/mL; against Enterobacter cloacae [2], 128 µM and 344 µg/mL.

In the case of H-LFKLLGKIIHHVGNFVHGFSHVF-NH2, the MIC in the test on Enterobacter cloacae [1] is > 128 µM and 368 µg/mL; in the test with Enterobacter cloacae [2] it was 8 µM and 23 µg/mL.

In general, MIC refers to the lowest concentration that inhibits growth of the organism.
